The nature of series [1]: Cytotoxicity against in Balb/c mouse B cells at 10^-6 M after 48 hrs by MTT assay. To be noted: 1 µM. In kind it is cell-based. The method in brief:
(§1)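 Spleens taken aseptically from Balb/c mice (18–22 g). Single-cell suspension made in incomplete RPMI, RBCs lysed with Tris-ammonium chloride, cells washed, resuspended in complete RPMI and checked for viability by trypan blue. Cells seeded at 1 × 10⁶ cells/mL. Compounds in DMSO tested at 1×10⁻⁴, 1×10⁻⁵ and 1×10⁻⁶ M, 48 h, 37 °C, 5% CO₂.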
In general terms: Formazan colour is commonly taken as a measure of viable cells.

The nature of series [2]: Cytotoxicity against in Balb/c mouse B cells at 10^-5 M after 48 hrs by MTT assay. Format: cell-based. The conditions noted are these: 10 µM. The method in brief: as §1
Series [3] can be described thus: Cytotoxicity against in Balb/c mouse T cells at 10^-6 M after 48 hrs by MTT assay. To be noted: t-cell, 1 µM. Format: cell-based. The method in brief: as §1
Series [4] can be described thus: Cytotoxicity against in Balb/c mouse T cells at 10^-5 M after 48 hrs by MTT assay. To be noted: t-cell, 10 µM. In kind it is cell-based. The gist of the method: as §1
The nature of series [5]: Cytotoxicity against in Balb/c mouse T cells at 10^-4 M after 48 hrs by MTT assay. The conditions noted are these: t-cell, 100 µM. Format: cell-based. The method in brief: as §1
A short description of series [6]: Cytotoxicity against in Balb/c mouse B cells at 10^-4 M after 48 hrs by MTT assay. To be noted: 100 µM. Format: cell-based. The method in brief: as §1
The nature of series [7]: Immunostimulant activity in Balb/c mouse B cells assessed as inhibition of LPS-induced cell proliferation at 10^-6 M after 48 hrs by MTT assay. In kind it is functional. The gist of the method:
as §1

Series [8] is described as follows: Immunostimulant activity in Balb/c mouse B cells assessed as inhibition of LPS-induced cell proliferation at 10^-5 M after 48 hrs by MTT assay. In kind it is functional. The gist of the method:
as §1

Series [9] in a line: Immunostimulant activity in Balb/c mouse B cells assessed as inhibition of LPS-induced cell proliferation at 10^-4 M after 48 hrs by MTT assay. In kind it is functional. The method in brief:
as §1

Series [10] in a line: Immunostimulant activity in Balb/c mouse T cells assessed as inhibition of concanavalin A-induced cell proliferation at 10^-4 M after 48 hrs by MTT assay. Format: functional. To be noted: Mus musculus, Balb/c, T-cell, 48 h. The gist of the method:
as §1

Series [11] in a line: Immunosuppressive activity in Balb/c mouse T cells assessed as inhibition of concanavalin A-induced cell proliferation at 10^-6 M after 48 hrs by MTT assay. Format: functional. The conditions noted are these: Mus musculus, Balb/c, T-cell, 48 h. The gist of the method:
as §1

Series [12] is described as follows: Immunosuppressive activity in Balb/c mouse T cells assessed as inhibition of concanavalin A-induced cell proliferation at 10^-5 M after 48 hrs by MTT assay. Format: functional. The gist of the method:
as §1

Series [13] can be described thus: Immunosuppressive activity in Balb/c mouse B cells assessed as inhibition of LPS-induced cell proliferation at 10^-6 M after 48 hrs by MTT assay. Format: functional. The gist of the method: as §1
A short description of series [14]: Immunosuppressive activity in Balb/c mouse T cells assessed as inhibition of concanavalin A-induced cell proliferation at 10^-4 M after 48 hrs by MTT assay. Format: functional. The gist of the method:
as §1

Series [15] in a line: Immunostimulant activity in Balb/c mouse T cells assessed as inhibition of concanavalin A-induced cell proliferation at 10^-6 M after 48 hrs by MTT assay. Format: functional. The gist of the method: as §1
Series [16] is described as follows: Immunostimulant activity in Balb/c mouse T cells assessed as inhibition of concanavalin A-induced cell proliferation at 10^-5 M after 48 hrs by MTT assay. Format: functional. The method in brief: as §1
A short description of series [17]: Immunosuppressive activity in Balb/c mouse B cells assessed as inhibition of LPS-induced cell proliferation at 10^-4 M after 48 hrs by MTT assay. In kind it is functional. The method in brief:
as §1

The subject of the next series is Plasmodium falciparum. As to the kind of experiment: Antimalarial activity against chloroquine-resistant Plasmodium falciparum Smith. Format: functional. The conditions noted are these: read-out: ED50 (the source's name).
Another series concerns B. As to the kind of experiment: Immunosuppressive activity in Balb/c mouse B cells assessed as inhibition of LPS-induced cell proliferation after 48 hrs by MTT assay. In kind it is functional, cell-based. The method in brief:
as §1

Series [18] is described as follows: Immunosuppressive activity in Balb/c mouse B cells assessed as inhibition of LPS-induced cell proliferation at 10^-5 M after 48 hrs by MTT assay. In kind it is functional. The method in brief: as §1

≈ marks a conversion by molar mass, not a printed value.

One may read the inhibition as the change of the read-out against control, counted positive when it falls. In the case of `CCCOc1ccc(-n2nncc2COc2cc(C)c3c(c2C)[C@@H]2OC(=O)[C@@H](C)[C@@H]2CC3)cc1Cl`, the Activity entry in series [1], in series [2], in series [3], in [4], in series [5] and in [6] was “Non-toxic” in each case. Also, the inhibition at 1 µM in series [7] worked out at 41.4%; in [11], 7.14%. Besides, the inhibition at 10 µM in series [8] turned out to be 12.8%; in series [12], 27.1%. In addition, the values for the inhibition at 100 µM in series [9] and in series [10] were 21.4% and 7.14%, respectively.
As to `Cc1cc(OCc2cnnn2-c2cccc([N+](=O)[O-])c2)c(C)c2c1CC[C@H]1[C@H](C)C(=O)O[C@@H]21`, the Activity entry in series [1] is on record as “Non-toxic”; in series [2], “Toxic”; in [3] it was “Non-toxic”; in [4], “Toxic”; in series [5], “Toxic”; in series [6], “Toxic”. The inhibition at 10 µM amounted to 0.85% in [8] and 93.9% in [12]. Further, the inhibition at 100 µM in [9] amounted to 36.8%; in series [14], 95.1%. Besides, the inhibition at 1 µM in series [13] is 24.8%; in [11] it was 93.9%.
As for `Cc1cc(OCc2cnnn2-c2ccccc2)c(C)c2c1CC[C@H]1[C@H](C)C(=O)O[C@@H]21`, the Activity entry is reported as “Non-toxic” in [1]; “Toxic” in series [2]; “Non-toxic” in series [3]; “Toxic” in series [4]; “Toxic” in series [5]; “Toxic” in [6]. The inhibition at 1 µM in [7] amounted to 30%; in series [11], 21.4%. Moreover, the inhibition at 10 µM in [8] was determined as 8.57%. For the same compound, the inhibition at 100 µM in series [9] was 1.42%; in [10], 97.1%.
With `Cc1cc(OCc2cnnn2-c2ccc(F)cc2)c(C)c2c1CC[C@H]1[C@H](C)C(=O)O[C@@H]21`, the Activity entry in series [1], in series [2], in series [3], in series [4], in series [5] and in [6] was “Non-toxic” each time. Also, the inhibition at 1 µM in [7] came out at 11.4%; in series [15], 12.8%. Also, the figures for the inhibition at 10 µM in series [8] and in series [16] were 10% and 44.3%, respectively. For the same compound, the values for the inhibition at 100 µM in series [10] and in [17] were 70% and 2.85%, respectively.
In the case of `CC1=CC2C[C@]3(C)CC[C@H]4[C@H](C)C(=O)O[C@@H]4C13OO2` (stereo partly drawn), the EC50 in the series with Plasmodium falciparum came out at 0.729 µg/mL (≈ 2.76 µM).
Turning to `COc1c(Br)cc(C)cc1-n1nncc1COc1cc(C)c2c(c1C)[C@@H]1OC(=O)[C@@H](C)[C@@H]1CC2`, the Activity result in [1], in [2], in [3], in [4], in [5] and in series [6] was “Non-toxic” in each case. Besides, the results for the inhibition at 1 µM in series [7] and in series [15] were 27.1% and 5.71%, respectively. Further, the results for the inhibition at 10 µM in series [8] and in series [16] were 28.6% and 7.14%, respectively. Further, the inhibition at 100 µM in series [9] is 15.7%; in [10], 5.71%.
`CC(=O)Oc1cc(C)c2c(c1C)[C@@H]1OC(=O)[C@@H](C)[C@@H]1CC2`: the Activity result in [1], in series [2], in series [3], in [4], in series [5] and in [6] was “Non-toxic” in each case. Also, the values for the inhibition at 1 µM in series [15] and in series [13] were 18.3% and 23.9%, respectively. The values for the inhibition at 10 µM in [16] and in [18] were 26.8% and 25.6%, respectively. Moreover, the inhibition at 100 µM in series [10] is 47.6%; in [17] it was -36.8%. Moreover, in the series with B, the inhibition entry was “Dose-dependent effect”.

These data come from ChEMBL document CHEMBL2311361, “Diminutive effect on T and B-cell proliferation of non-cytotoxic α-santonin derived 1,2,3-triazoles: a report” (Eur J Med Chem, 2013).
